Consider one compound from ChEMBL document CHEMBL3865824, “New (E)-1-alkyl-1H-benzo[d]imidazol-2-yl)methylene)indolin-2-ones: Synthesis, in vitro cytotoxicity evaluation and apoptosis inducing studies” (Eur J Med Chem, 2016).

Active and inactive are the calls of the source. No cut-off for these calls is given here.

The subject of assay [1] is MDA-MB-231. Briefly: Induction of apoptosis in human MDA-MB-231 cells assessed as formation of condensed chromatin at 1 uM after 24 hrs by AO/EB-dual staining based fluorescent microscopic analysis. Format: functional, cell-based. In outline: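 MDA-MB-231 plated at 1×10^6 cells/mL and treated at 1, 2 or 4 µM, with a DMSO control. Incubation time is given as 48 h in the methods and 24 h in the figure legend. AO and EB added at 10 µg/mL each. Cells viewed within 10 min by fluorescence microscopy (excitation 488 nm, emission 550 nm) at 200×.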

Assay [2] can be described thus: Cytotoxicity against human MCF7 cells assessed as reduction in cell viability after 48 hrs by MTT assay. Format: functional, cell-based. The settings on record: MCF7, 48 h. In outline: (§1)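 Cells grown in DMEM or MEM with 10% FBS at 37 °C, 5% CO2. Seeded at 1×10^4 cells/well, incubated 48 h, then exposed to compound for 48 h with vehicle control. MTT (5 mg/mL stock) added for 4 h; formazan dissolved in DMSO, absorbance read at 570 nm. Preliminary screen at 50 µM. Compounds giving >50% inhibition were tested for dose-response curves; IC50 derived by linear regression of % inhibition versus concentration. Mean of three independent experiments in triplicate.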
(Tetrazolium assays rely on reduction of a dye to a coloured formazan, in cell work by metabolically active cells.)

Assay [3] relates to MDA-MB-231. Briefly: Induction of apoptosis in human MDA-MB-231 cells assessed as formation of condensed nuclei at 1 to 4 uM after 24 hrs by DAPI dye-based fluorescent microscopic analysis. Format: functional, cell-based. The method in brief:
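MDA-MB-231 grown at 1×10^6 cells/well in 6-well plates and treated at 1.0, 2.0 or 4.0 µM for 24 h, with untreated controls. Cells washed twice with PBS, fixed in 4% paraformaldehyde and stained with 10 µg/mL DAPI. Nuclei examined by fluorescence microscopy (excitation 359 nm, emission 461 nm) at 200×.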

The nature of assay [4]: Cell cycle arrest in human MDA-MB-231 cells assessed as accumulation at G2/M phase at 2 uM after 24 hrs by propidium iodide staining based FACS analysis (reference value: 26 %). Format: functional. In outline:
(§2)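 MDA-MB-231 at 1×10^6 cells/well treated with 1, 2 or 4 µM for 24 h, with a DMSO control. Cells harvested by trypsin, washed with PBS and fixed in 70% ethanol for 30 min at 4 °C. Stained 15 min at room temperature in the dark with PI buffer containing Triton X and DNase-free RNase A. Analysed by flow cytometry; G0/G1, S and G2/M fractions quantified.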
For orientation: A flow cytometer gives signals particle by particle.

A short description of assay [5]: Cytotoxicity against human BT549 cells assessed as growth inhibition at 50 uM after 48 hrs by MTT assay relative to control. Format: functional. The conditions noted are these: BT-549, 48 h, read-out: GI. The method in brief: as §1
Assay [6] can be described thus: Cell cycle arrest in human MDA-MB-231 cells assessed as accumulation at G0/G1 phase at 2 uM after 24 hrs by propidium iodide staining based FACS analysis (reference value: 50.4 %). Format: functional. In outline:
as §2

Assay [7] has as its system MDA-MB-231. Kind of assay: Induction of apoptosis in human MDA-MB-231 cells assessed as late apoptotic cells at 1 uM after 24 hrs by Annexin V-FITC/propidium iodide-staining based FACS analysis (reference value: 3.6 %). Format: functional.
Assay [8] is described as follows: Cytotoxicity against human PC3 cells assessed as growth inhibition at 50 uM after 48 hrs by MTT assay relative to control. The settings on record: PC-3, 48 h, read-out: GI. Format: functional. The method in brief: as §1
For assay [9], the system named is MDA-MB-231. Briefly: Induction of apoptosis in human MDA-MB-231 cells assessed as reduction in viable cells at 1 to 4 uM after 24 hrs by phase contrast microscopic analysis. Format: functional, cell-based. The method in brief:
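MDA-MB-231 cells were exposed for 24 h to 1, 2 and 4 μM beside a control. Morphology (shrinkage, deformation, number of viable cells) was examined and photographed by phase contrast microscopy.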

A short description of assay [10]: Cytotoxicity against human BT549 cells assessed as reduction in cell viability after 48 hrs by MTT assay. Format: functional, cell-based. The settings on record: BT-549, 48 h. In outline:
as §1

Assay [11] concerns MDA-MB-231. Briefly: Antimigratory activity against human MDA-MB-231 cells assessed inhibition of cell migration towards wound area at 2 to 4 uM up to 24 hrs by phase contrast microscopic analysis. Format: functional, cell-based. The method in brief: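 MDA-MB-231 seeded at 5×10^5 cells/well and grown 24 h to a confluent monolayer. Monolayer scratched with a 200 µL pipette tip and washed twice with PBS to remove non-adherent cells. Medium with compound at 1, 2 or 4 µM added. Wound closure photographed by phase contrast microscopy at 0 and 24 h after treatment.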

Assay [12] in a line: Cell cycle arrest in human MDA-MB-231 cells assessed as accumulation at G2/M phase at 1 uM after 24 hrs by propidium iodide staining based FACS analysis (reference value: 26 %). Format: functional. The method in brief:
as §2

In assay [13] the test system is MDA-MB-231. Briefly: Induction of apoptosis in human MDA-MB-231 cells assessed as late apoptotic cells at 4 uM after 24 hrs by Annexin V-FITC/propidium iodide-staining based FACS analysis (reference value: 3.6 %). Format: functional.
Assay [14] can be described thus: Cytotoxicity against HGC cells assessed as reduction in cell viability after 48 hrs by MTT assay. The conditions noted are these: Homo sapiens. Format: functional, cell-based. In outline: as §1
Assay [15] can be described thus: Cytotoxicity against human MCF7 cells assessed as growth inhibition at 50 uM after 48 hrs by MTT assay relative to control. Format: functional. The settings on record: MCF7, 48 h, read-out: GI. In outline:
as §1

Assay [16] concerns MDA-MB-231. Briefly: Induction of apoptosis in human MDA-MB-231 cells assessed as early apoptotic cells at 1 uM after 24 hrs by Annexin V-FITC/propidium iodide-staining based FACS analysis (reference value: 4.1 %). Format: functional.
Assay [17] is described as follows: Cell cycle arrest in human MDA-MB-231 cells assessed as accumulation at G0/G1 phase at 1 uM after 24 hrs by propidium iodide staining based FACS analysis (reference value: 50.4 %). Format: functional. In outline: as §2
The nature of assay [18]: Cytotoxicity against human MDA-MB-231 cells assessed as growth inhibition at 50 uM after 48 hrs by MTT assay relative to control. Format: functional. The conditions noted are these: MDA-MB-231, 48 h, read-out: GI. In outline: as §1
Assay [19] relates to MDA-MB-231. Briefly: Induction of apoptosis in human MDA-MB-231 cells assessed as necrotic cells at 2 uM after 24 hrs by Annexin V-FITC/propidium iodide-staining based FACS analysis (reference value: 2.8 %). Format: functional.
Assay [20] concerns MDA-MB-231. Briefly: Induction of apoptosis in human MDA-MB-231 cells assessed as loss of mitochondrial membrane potential at 2 uM after 24 hrs by rhodamine-123 -based spectrofluorometric analysis relative to control. Format: functional. In outline:
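MDA-MB-231 cells were plated at 5×10^5 cells/mL in 6-well plates, left to adhere overnight, then treated 24 h at 1, 2 and 4 μM. Cells were trypsinized, washed in PBS and loaded with rhodamine-123 (10 μg/mL) in PBS for 30 min at room temperature. After two PBS washes, fluorescence was read by spectrofluorometer (ex 480/em 530 nm). Loss is expressed against control; three independent experiments in triplicate.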

Assay [21] concerns MDA-MB-231. Kind of assay: Induction of apoptosis in human MDA-MB-231 cells assessed as early apoptotic cells at 4 uM after 24 hrs by Annexin V-FITC/propidium iodide-staining based FACS analysis (reference value: 4.1 %). Format: functional.
Assay [22] can be described thus: Cytotoxicity against human DU145 cells assessed as growth inhibition at 50 uM after 48 hrs by MTT assay relative to control. Format: functional. The settings on record: DU-145, 48 h, read-out: GI. In outline: as §1
Assay [23] in a line: Cytotoxicity against human A549 cells assessed as reduction in cell viability after 48 hrs by MTT assay. Format: functional, cell-based. The settings on record: A549, 48 h. The method in brief: as §1

On to `CC(C)n1c(/C=C2/C(=O)Nc3ccc(Br)cc32)nc2ccccc21`, for which the result with MDA-MB-231 [1], with MDA-MB-231 [3] and in the assay with MDA-MB-231 [9] was Active. The IC50 in assay [2] was 14.9 µM; in [10], 13.7 µM; in assay [14], 12.4 µM; in [23], 8.63 µM. The Activity in assay [4] was determined as 18.9%; in assay [6], 64.3%; with MDA-MB-231 [7], 4.7%; in [12] it was 21.8%; with MDA-MB-231 [13], 7.1%; in the assay on MDA-MB-231 [16] it was 8.6%. The Activity came out at 57.2% in assay [17], 3.3% with MDA-MB-231 [19], 32.5% in the assay on MDA-MB-231 [20] and 23.4% in the assay with MDA-MB-231 [21]. For the same compound, the inhibition of growth at 50 µM in [5], in assay [8], in [15], in assay [18] and in [22] was more than 50% each time. The inhibition result in the assay on MDA-MB-231 [11] was “Active”.

Broadly, the IC50 is the concentration at which inhibition is half-maximal.
